KCNK9 inh = inhibitors of human KCNK9 two-pore domain potassium channel. Q9NPC2. HEK293 KCNK9, FluxOR thallium flux fluorescence; stronger effect = lower value. B-score at 10 µM. actives 1.2% (n = 310,000). AID 488922;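 active = ratio B-score over 3 SD below the library mean, with starting fluorescence within 5 SD of its mean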;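 note: negative B-score means less thallium flux so channel inhibition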
Target sequence (Q9NPC2 whole entry, looked up, the tested form may be a part): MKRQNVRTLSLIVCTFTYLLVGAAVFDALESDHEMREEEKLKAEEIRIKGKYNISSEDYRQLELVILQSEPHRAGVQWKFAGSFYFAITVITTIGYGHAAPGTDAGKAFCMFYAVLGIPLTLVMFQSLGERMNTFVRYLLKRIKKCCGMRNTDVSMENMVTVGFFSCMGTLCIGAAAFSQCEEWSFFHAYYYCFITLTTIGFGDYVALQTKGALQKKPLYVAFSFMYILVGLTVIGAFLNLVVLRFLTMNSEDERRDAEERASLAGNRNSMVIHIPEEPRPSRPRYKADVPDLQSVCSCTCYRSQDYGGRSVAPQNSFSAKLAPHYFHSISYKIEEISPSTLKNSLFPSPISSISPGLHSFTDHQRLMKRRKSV
KCNQ1 pot = human KCNQ1 channel potentiation or activation. AID 2648. P51787. CHO-K1 KCNQ1, thallium flux FluxOR fluorescence; stronger effect = higher value. actives 0.35% (n = 310,000). B-score at 10 µM;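 active = fluorescence ratio B-score, a plate-corrected score, at least three library SD, with initial intensity B-score within 5 SD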
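System: Stable KCNQ1 CHO-K1 line | Incubation: 90 min dye loading and 20 min compound exposure, both at room temperature | Measure: Ratio B score | Medium: Assay buffer for compound exposure, DMSO matched across wells | Compound dosing: Single-concentration screen | Probe or stimulus: K+/Tl+ depolarizing stimulus | Measured by: Kinetic FluxOR fluorescence, 10 s baseline plus 110 s post-stimulus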
hERG protect = compounds protecting human hERG from proarrhythmic drug block. Q12809. CHO-hERG, FluxOR thallium flux, dofetilide IC70 present. activation (rescue from dofetilide block), less the hit threshold, % at 10 µM. actives 0.51% (n = 310,000);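 active = activation above the mean of controls blocked by dofetilide plus 5 SD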;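 note: thallium influx through hERG after potassium depolarization seen as dye fluorescence rise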
KCNK3 inh = human KCNK3 channel inhibition, primary screen. CHO-KCNK3 thallium flux, FluxOR fluorescence; stronger effect = lower value. B-score at 10 µM. actives 0.84% (n = 340,000);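 active = B-score under library mean minus 4 SD, starting fluorescence ratio at most library mean plus 5 SD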;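 note: more negative B-score means stronger inhibition of thallium flux through KCNK3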
Kir21 inh = blocks the mouse Kir2.1 inward-rectifier potassium channel. HEK293-Kir2.1, FluxOR thallium flux fluorescence; stronger effect = lower value. B-score at 10 µM. actives 0.85% (n = 310,000);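 active = fluorescence ratio B-score at or below minus 3 SD of library scores, with starting-brightness B-score within 2 SD, cut at about -4.2 in these data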;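 note: channel flux triggered by added potassium and thallium sulfate stimulus; B-score of peak minus minimum fluorescence over baseline after thallium stimulus; more negative B-score means stronger Kir2.1 block with less thallium influx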
KCNQ1 block = blocks the human KCNQ1 potassium channel | B-score at 10 µM | CHO-K1 KCNQ1, FluxOR thallium flux fluorescence; stronger effect = higher value | AID 2642 | actives 1.3% (n = 310,000);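 active = compounds whose thallium flux B-score, printed positive for inhibition, exceeds three library SD while starting fluorescence stays within three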;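 note: channel opened by potassium depolarization with thallium stimulus after 20 min compound exposure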
KCNK9 inh conf = confirmation of human KCNK9 potassium channel inhibitors; AID 492992; shares compounds with KCNK9 inh; actives 43% (n = 4,900); HEK293 KCNK9 cells, FluxOR thallium flux fluorescence; inhibition, % at 10 µM;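 active = thallium signal inhibited by more than 5 SD of the compound-free buffer control wells, on both duplicate plates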;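 note: 0% = assay buffer control wells without compound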
Kir2-1 spec = mouse Kir2.1 off-target activity of KCNK9 modulators | actives 4% (n = 4,900) | Kir2.1 cells, FluxOR thallium flux fluorescence | shares compounds with KCNK9 inh | inhibition, % at 10 µM;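 active = thallium signal drop more than 5 SD beyond the mean of the no-compound control wells, seen in both duplicate plates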;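 note: signal is fluorescence rise after thallium addition divided by baseline fluorescence; plate controls were assay buffer only for no effect and full block by chlorpromazine control for full effect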
KCNK9 uninduced = second counter-screen for KCNK9 modulators: effect in non-induced cells; shares compounds with KCNK9 inh; non-induced KCNK9-HEK293, FluxOR thallium flux; inhibition, % at 10 µM; actives 40% (n = 4,900); AID 492997;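 active = thallium signal drop beyond 5 SD of the untreated control mean, on both duplicate plates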;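 note: plate controls were buffer only IC0 wells for no effect and SID17386958 at its maximal inhibitory level for full effect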
* marks the source's active call; other numbers are inactive results. A selection follows.

`COc1ccc(-c2nc(SCc3ccccc3)n(S(C)(=O)=O)n2)cc1` gave KCNK9 inh inactive, KCNQ1 pot inactive, hERG protect -7, KCNK3 inh inactive, Kir21 inh 0.68 and KCNQ1 block inactive.
For Cc1cccc(N(Cc2ccccc2)C(=O)c2ccccc2S(C)(=O)=O)c1 the results were KCNK9 inh inactive, KCNQ1 pot inactive, hERG protect -12, KCNK3 inh inactive, Kir21 inh -0.15 and KCNQ1 block inactive.
For COc1cccc(OC)c1C(=O)NC(=O)Oc1c(F)cccc1F the results were KCNK9 inh inactive, KCNQ1 pot inactive, hERG protect -2, KCNK3 inh inactive, Kir21 inh -0.88 and KCNQ1 block inactive.
COc1cc(C(=O)N2CCN(S(=O)(=O)c3ccc(C)cc3)CC2)ccc1OCC(=O)N1CCOCC1 was read as KCNK3 inh inactive.
CC1=C(C(=O)Nc2ccccc2C(=O)NC2CCC(C)CC2)SCCO1 (centres undefined) was read as KCNK9 inh inactive, KCNQ1 pot inactive, hERG protect -3, KCNK3 inh inactive, Kir21 inh 0.01 and KCNQ1 block inactive.
COc1cc(/C=C2\C(=N)N3N=CSC3=NC2=O)ccc1OS(=O)(=O)c1ccccc1[N+](=O)[O-] was read as KCNK9 inh inactive, KCNQ1 pot inactive, hERG protect -5, KCNK3 inh inactive, Kir21 inh -0.21, KCNQ1 block inactive, KCNK9 inh conf inactive, Kir2-1 spec inactive and KCNK9 uninduced inactive.
`Cc1cc(NC(=O)Nc2ccccc2)n(C(C)(C)C)n1` gave KCNK9 inh inactive, KCNQ1 pot inactive, hERG protect -7, KCNK3 inh inactive, Kir21 inh -3.2 and KCNQ1 block inactive.
Screening COc1ccc(NC(=O)c2ccccc2-c2ccccc2C(=O)O)cc1 returned KCNK9 inh inactive, KCNQ1 pot inactive, hERG protect -2, KCNK3 inh inactive, Kir21 inh 0.03 and KCNQ1 block inactive.
`O=C(O)c1ccccc1C=NN1CCCCCC1` gave KCNK3 inh inactive.
O=C(O)c1ccc(N/N=C/c2ccc(-c3ccc(Cl)cc3Cl)o2)cc1 was read as KCNK9 inh inactive, KCNQ1 pot inactive, hERG protect -10, KCNK3 inh inactive, Kir21 inh 1.3, KCNQ1 block inactive, KCNK9 inh conf inactive, Kir2-1 spec inactive and KCNK9 uninduced inactive.
`COc1ccc(C(=O)C2CCCN(C/C=C/c3ccccc3OC)C2)c(OC)c1` (centres undefined) gave KCNK9 inh inactive, KCNQ1 pot inactive, hERG protect -20, KCNK3 inh inactive, Kir21 inh -2.7, KCNQ1 block inactive, KCNK9 inh conf inactive, Kir2-1 spec inactive and KCNK9 uninduced inactive.
Screening CCOC(=O)C1(Cc2ccccc2C(F)(F)F)CCN(Cc2ccc(COC)o2)CC1 returned KCNK9 inh inactive, KCNQ1 pot inactive, hERG protect -9, KCNK3 inh inactive, Kir21 inh -0.4, KCNQ1 block inactive, KCNK9 inh conf inactive, Kir2-1 spec inactive and KCNK9 uninduced inactive.
